SR-BI DiI inh: inhibitors of SR-BI mediated HDL lipid uptake, primary screen, ldlA[mSR-BI] cells, fluorescence, single point; ldlA[mSR-BI] CHO cells, DiI-HDL uptake fluorescence, 3 h; inhibition, % at 12.5 µM; hit rate 0.96% among 320,000; AID 488896, 2010;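 active = mean replicate inhibition of at least 70% and a set share of replicates each scoring 70 or more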;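 also: 0% = median of neutral control wells and 100% = median of positive control wells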
SR-BI DiI-HDL act: activators of SR-BI mediated DiI-HDL uptake, primary screen, ldlA[mSR-BI] CHO cells, DiI fluorescence | 3 h; 100 = double the neutral-control signal | activation, % at 12.5 µM | hit rate 0.096% among 320,000 | AID 504775, 2011;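 active = mean replicate activation of at least 60% and every replicate at or above 60%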;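 also: 0% = median plate neutral-control signal and 100% = twice that signal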
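system = CHO ldlA[mSR-BI] cells, LDL receptor-null, SR-BI overexpressing | medium = Ham's F12 with 0.5% BSA, HEPES 25 mM, pH 7.4 | probe or stimulus = DiI-HDL 10 µg/mL | compound dosing = single-point compound dose | incubation = compound exposure 3 h, 37 °C | technique = DiI fluorescence, bottom read | read-out = cell-associated DiI fluorescence as measure of HDL uptake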
CAL PDZ FP-1: untagged CAL PDZ binding inhibitors, primary screen, biochemical, fluorescence polarization, HTS; Golgi-associated PDZ and coiled-coil motif-containing protein (Homo sapiens), Q9HD26; purified CAL PDZ, TMR-peptide fluorescence polarization, 1 h; inhibition, % at 24.9 µM; hit rate 0.92% among 300,000; AID 602252, 2012;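 active = mean inhibition of at least 30% with at least half of replicates also reaching 30%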;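 also: 0% = DMSO neutral control and 100% = excess unlabeled competitor peptide PRC23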
ATG4B inhibitor: ATG4B protease inhibitors, primary screen, biochemical, fluorescence, uHTS | Cysteine protease ATG4B (Homo sapiens), Q9Y4P1 | ATG4B cleavage of LC3-PLA2, NBD-HPC fluorescence, 1 h | inhibition, % at 8.33 µM | hit rate 0.51% among 340,000; in the data active = inhibition above about 40%
Target sequence (Q9Y4P1 whole entry, looked up): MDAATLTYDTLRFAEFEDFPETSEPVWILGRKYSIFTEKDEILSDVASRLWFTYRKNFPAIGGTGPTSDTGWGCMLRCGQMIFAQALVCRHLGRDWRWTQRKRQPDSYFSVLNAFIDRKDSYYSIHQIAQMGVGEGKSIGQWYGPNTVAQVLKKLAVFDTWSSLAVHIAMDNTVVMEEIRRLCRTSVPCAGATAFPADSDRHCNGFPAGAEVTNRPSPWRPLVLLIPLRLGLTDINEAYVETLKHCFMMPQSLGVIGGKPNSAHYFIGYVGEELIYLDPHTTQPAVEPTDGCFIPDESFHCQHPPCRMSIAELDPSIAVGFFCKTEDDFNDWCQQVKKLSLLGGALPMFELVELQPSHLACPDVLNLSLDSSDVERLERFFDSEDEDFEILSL
CAL PDZ FP-2: CAL PDZ peptide-binding inhibitors, primary screen, biochemical, fluorescence polarization, Cer-tagged CAL PDZ, HTS; Golgi-associated PDZ and coiled-coil motif-containing protein (Homo sapiens), Q9HD26; purified CAL PDZ, TMR-peptide fluorescence polarization, 1 h; inhibition, % at 20 µM; hit rate 0.02% among 330,000; AID 504414, 2011;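 active = highest replicate inhibition of at least 40%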;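 also: plate controls were DMSO neutral control wells for no effect and unlabeled competitor peptide control wells for full effect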
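Material: tagged CAL PDZ protein CerCALP, purified; buffer or medium: sodium phosphate/NaCl buffer pH 7.4 with TCEP, IgG, Thesit; also added: fluorescent TMR peptide probe; schedule: 1 h incubation at room temperature before polarization reading; technique: fluorescence polarization from S- and P-plane intensities, G-factor corrected; control set: unlabelled peptide and DMSO controls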
Numbers without * were called inactive; x = no result shown. The list is not random: actives were taken first. Their share in the collection is about 2.3%.

SMILES	SR-BI DiI inh	SR-BI DiI-HDL act	CAL PDZ FP-1	ATG4B inhibitor	CAL PDZ FP-2
COc1ccccc1N1CCN(C(=O)Nc2cccc(Cl)c2)CC1	32	-32	x	-7	-2
CC(C)C[C@@H](CNCC(=O)[C@H](Cc1ccccc1)NC(=O)c1[nH]cnc1C(=O)N[C@@H](C)CN)NC(=O)c1nc[nH]c1C(=O)N[C@@H](C)C(=O)O	-18	18	-1	x	1
CCCCC(CC)C(=O)Nc1cc(=O)[nH]c2nc3ccccc3n12 (stereo not given)	-410	410*	-2	2	-2
Cc1cc(Nc2cccc(F)c2)nc(NCc2ccccc2)n1	15	-15	-1	15	-1
CCCSc1ccc([C@@H]2[C@@H]3C(=O)N(C)C(=O)[C@@H]3[C@]3(C(=O)OC)CCCCN23)cc1OC	-15	15	1	-6	0
Cc1ccccc1NC(=O)Cn1cnc2c(oc3ccccc32)c1=O	3	-3	-5	-10	0
CCn1c(SCC(=O)c2ccc3c(c2)Cc2ccccc2-3)nnc1-c1ccc(N)cc1	77*	-77	4	16	0
O=C(N/N=C/c1ccccc1)c1ccc(NC(=O)c2ccc(F)cc2)cc1	x	x	-3	2	-1
O=C(Nc1cccnc1)c1cc(-c2ccc(Br)cc2)nc2ccccc12	87*	-87	68*	-14	0
C[N+]1=C(/C=C/Nc2ccccc2Cl)C(C)(C)c2ccccc21	17	-17	-1	9	-1
Cc1ccc(NC(=O)c2cc(NC(=O)c3ccccc3C(=O)O)ccc2N2CCCCC2)cc1	52	-52	51*	11	-3
CC(Cc1cccnc1)NC(=O)c1ccccc1OC1CCN(S(C)(=O)=O)CC1 (stereo not given)	18	-18	31*	5	-2
CCOC(=O)c1c(C)[nH]c(C(=O)OCC(=O)Nc2cc(C)c(Cl)cc2OC)c1C	23	-23	37*	-4	0
CCc1noc(C)c1C(=O)Nc1nc(-c2ccc(Cl)cc2Cl)c(C)s1	75*	-75	-2	21	0
CCn1cc(CNC(=O)c2cc(-c3cc(OC)ccc3OC)nc3ccccc23)c(C)n1	78*	-78	-3	5	-4
COc1ccc(C(C)(C)C)cc1NC(=O)COC(=O)CN1C(=O)NC2(CCCCC2C)C1=O (stereo not given)	-2	2	52*	-8	0
O=C(O)CSCC(=O)N1CCN(c2nc3cc(Cl)ccc3s2)CC1	-12	12	-3	-12	-1
Cc1cccc(N2CCN(C(=O)[C@H](C)N3C(=O)C4CC=CCC4C3=O)CC2)c1C (stereo not given in full)	45	-45	-5	-4	0
CC(COc1ccccc1)OC(=O)Nc1ccccc1 (stereo not given)	24	-24	61*	-5	31
COc1ccc(NC(=O)/C(=C\c2ccncc2)NC(=O)c2ccccc2)cc1	2	-2	x	-13	0
Cc1cccc(NC(=S)NNC(=O)c2ccccc2Br)c1	-8	8	-2	-3	-1
COc1ccc(-c2sc(NC(=O)c3ccc(C)cc3)nc2-c2ccc([N+](=O)[O-])cc2)cc1	90*	-90	-1	-5	0
O=C(N/N=C/c1cc(Cl)ccc1O)c1cccnc1	70*	-70	-4	5	-2
CC1CCc2c(nc3ncnn3c2N2CCN(c3ccccc3F)CC2)C1 (stereo not given)	-11	11	0	-12	-1
O=C(c1cnn2c(C(F)(F)F)cc(-c3ccccc3)nc12)N1CCCCC1c1cccnc1 (stereo not given)	8	-8	1	-20	-3

Bioassay records: PubChem, several laboratories
